Results collected from several papers.
Lines come from different studies, so protocols differ.
BCL2L1: Bcl-2-like protein 1 (BCL2L1, Homo sapiens, UniProt Q07817)
PPO3: PPO3 (Agaricus bisporus, UniProt C7FF04)
CNR1: Cannabinoid receptor 1 (CNR1, Homo sapiens, UniProt P21554)

Structure (SMILES) | target | effect on | mode | method | setting | endpoint | value
Cc1c(-c2ccc(N3CCc4cccc(C(=O)Nc5nc6ccccc6s5)c4C3)nc2C(=O)NCCCCNc2cccc3c2C(=O)N(C2CCC(=O)NC2=O)C3=O)cnn1CC12CC3CC(CC(C3)C1)C2 (centres unmarked) | BCL2L1 | ligand displacement | – | AlphaScreen | – | Ki | 1.49 nM
COC(=O)c1ccc(NC(=O)c2sc3nc(C)cc(C)c3c2N)cc1 | Adenosine receptor A2a (ADORA2A, Homo sapiens, UniProt P29274) | ligand displacement | – | radioligand | – | Ki | 3310 nM
CCc1ccc(Cn2nnc3c4ccc(F)cc4c(=O)[nH]c32)cc1 | Poly [ADP-ribose] polymerase 1 (PARP1, Homo sapiens, UniProt P09874) | enzyme activity | inhibitor | fluorescence | – | IC50 | > 10000 nM
Cn1cc(C2=C(c3cn(CCCSC(=N)N)c4ccccc34)C(=O)NC2=O)c2ccccc21 | Serine/threonine-protein kinase VRK2 (VRK2, Homo sapiens, UniProt Q86Y07) | enzyme activity | inhibitor | – | – | IC50 | 26900 nM
CC1(C)CCC(c2ccc(Cl)cc2)=C(CN2CCN(c3ccc(C(=O)NS(=O)(=O)c4ccc(N[C@H](CCN(CCOCCOCCOCCNc5cccc6c5C(=O)N(C5CCC(=O)NC5=O)C6=O)C5CCC5)CSc5ccccc5)c(S(=O)(=O)C(F)(F)F)c4)cc3)CC2)C1 (some centres unmarked) | BCL2L1 | ligand displacement | – | AlphaScreen | – | Ki | 9.02 nM
Cc1ncsc1-c1ccc([C@H](C)NC(=O)[C@@H]2C[C@@H](O)CN2C(=O)[C@@H](NC(=O)CCCCCCCS(=O)(=O)NC(=O)c2nc(N3CCc4cccc(C(=O)Nc5nc6ccccc6s5)c4C3)ccc2-c2cnn(CC34CC5CC(CC(C5)C3)C4)c2C)C(C)(C)C)cc1 | BCL2L1 | ligand displacement | – | AlphaScreen | – | Ki | 1.71 nM
O=C(NO)c1ccc(Cn2cnc3c(Nc4cccc([N+](=O)[O-])c4)ncnc32)cc1 | Histone deacetylase 2 (HDAC2, Homo sapiens, UniProt Q92769) | enzyme activity | inhibitor | fluorescence | – | IC50 | 167 nM
COc1ccc(NC(=O)CSc2nc3ccccc3cc2C=Nn2c(S)nnc2-c2ccccc2)cc1 | PPO3 | enzyme activity | inhibitor | – | – | IC50 | > 50000 nM
CC(C)[C@@H](CN1CCc2ccccc2C1)NC(=O)c1cccc(-c2cccc(C#N)c2)c1 | Mu-type opioid receptor (Oprm1, Mus musculus, UniProt P42866) | ligand displacement | – | radioligand | – | Ki | 4110 nM
CN1CCC(CNc2ccc3ncc(-c4cccc(OC(F)(F)F)c4)n3n2)CC1 | 5-hydroxytryptamine receptor 2A (HTR2A, Homo sapiens, UniProt P28223) | calcium signal | antagonist | – | – | IC50 | 3500 nM
CC1(C)CCC(c2ccc(Cl)cc2)=C(CN2CCN(c3ccc(C(=O)NS(=O)(=O)c4ccc(N[C@H](CCNCCOCCOCCOCCNc5cccc6c5C(=O)N(C5CCC(=O)NC5=O)C6=O)CSc5ccccc5)c(S(=O)(=O)C(F)(F)F)c4)cc3)CC2)C1 (some centres unmarked) | BCL2L1 | ligand displacement | – | AlphaScreen | – | Ki | 0.27 nM
Cc1ncsc1-c1ccc([C@H](C)NC(=O)[C@@H]2C[C@@H](O)CN2C(=O)[C@@H](NC(=O)CCCCCCCS(=O)(=O)NC(=O)c2nc(N3CCc4cccc(C(=O)Nc5nc6ccccc6s5)c4C3)ccc2-c2cc(C#N)n(CC34CC5CC(CC(C5)C3)C4)c2C)C(C)(C)C)cc1 | BCL2L1 | ligand displacement | – | AlphaScreen | – | Ki | 6.1 nM
Cc1ccccc1-c1cc(=O)oc2cc(OC(C)C(=O)N(C)C)ccc12 (centres unmarked) | DNA-directed RNA polymerase, mitochondrial (POLRMT, Homo sapiens, UniProt O00411) | enzyme activity | inhibitor | – | – | IC50 | 22.2 nM
CCCC[C@@H](NC(=O)[C@@H](Cc1cn(C(=O)OC)c2ccccc12)NC(=O)[C@H](CC(C)(C)C)NC(=O)N1[C@H](C)CCC[C@@H]1C)C(=O)O | Endothelin-1 receptor (EDNRA, Homo sapiens, UniProt P25101) | ligand displacement | – | radioligand | cell membranes | IC50 | 443 nM
C[C@]12C=CC(=O)N[C@@H]1CC[C@@H]1[C@@H]2CC[C@]2(C)[C@@H](C(=O)Nc3cc(C(F)(F)F)ccc3C(F)(F)F)CC[C@@H]12 | 3-oxo-5-alpha-steroid 4-dehydrogenase 1 (SRD5A1, Homo sapiens, UniProt P18405) | enzyme activity in cells | inhibitor | – | – | IC50 | 16 nM
O=c1c(NCCc2ccccc2C(F)(F)F)c(Nc2ccc(Cl)cc2)c1=O | CNR1 | calcium signal | antagonist | fluorescence | – | IC50 | 1350 nM
CCS(=O)(=O)NC(=O)c1nc(N2CCc3cccc(C(=O)Nc4nc5ccccc5s4)c3C2)ccc1-c1cnn(CC23CC4CC(CC(C4)C2)C3)c1C | BCL2L1 | ligand displacement | – | AlphaScreen | – | Ki | 0.0142 nM
O=c1c(NCCc2ccc(Cl)cc2Cl)c(Nc2ccc(Cl)cc2)c1=O | CNR1 | calcium signal | antagonist | fluorescence | – | IC50 | > 10000 nM
Cc1ccccc1NC(=O)CSc1nc2ccccc2cc1C=Nn1c(S)nnc1-c1ccccc1 | PPO3 | enzyme activity | inhibitor | – | – | IC50 | > 50000 nM
Cc1ncsc1-c1ccc([C@H](C)NC(=O)[C@@H]2C[C@@H](O)CN2C(=O)[C@@H](NC(=O)CCCCCCCNC(=O)c2nc(N3CCc4cccc(C(=O)Nc5nc6ccccc6s5)c4C3)ccc2-c2cnn(CC34CC5CC(CC(C5)C3)C4)c2C)C(C)(C)C)cc1 | BCL2L1 | ligand displacement | – | AlphaScreen | – | Ki | 1.31 nM
O=c1[nH]c(=O)c(Cc2cccc(C(F)(F)F)c2)c([C@H]2CC[C@H](c3ccccc3)CC2)[nH]1 | UDP-glucuronosyltransferase 1A3 (UGT1A3, Homo sapiens, UniProt P35503) | enzyme activity | inhibitor | – | – | IC50 | > 20000 nM
O=C(CSc1nc2ccccc2cc1C=Nn1c(S)nnc1-c1ccccc1)Nc1ccc(Cl)cc1Cl | PPO3 | enzyme activity | inhibitor | – | – | IC50 | > 50000 nM
Cn1cc2c(C(=O)O)ccc(NS(=O)(=O)c3ccc(OCC4CCC4)c(Cl)c3)c2n1 | cGMP-specific 3',5'-cyclic phosphodiesterase (PDE5A, Homo sapiens, UniProt O76074) | enzyme activity | – | – | – | IC50 | > 175000 nM
